Assay outcomes from PubChem BioAssay.
Compounds with a hit are over-represented: about 2.2% of the library has one in this group of screens.
Hsp70 activator: switches on Hsp70 transcription | HeLa Hsp70 promoter luciferase reporter, luminescence; scaled: vehicle 0, proteasome-inhibitor control 100% | activation, % at 10 µM | hit rate 0.04% among 200,000;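 active means activation above the mean across all tested compounds plus 3 SD, cutoff set per campaign, cut at about 5.5% in these data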
RBBP9 inh: inhibitors of human serine hydrolase RBBP9; hit rate 0.2% among 220,000; recombinant RBBP9, FP-Rh probe fluorescence polarization; AID 1515; inhibition, % at 7.94 µM;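 active means inhibition above the campaign mean of all tested compounds plus 3 SD, cut at about 14% in these data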
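Test system: recombinant human RBBP9; Timing: 30 min then 45 min, 25 °C; Detection: fluorescence polarization; Control set: RBBP9 with DMSO as uninhibited control, no-protein wells as full inhibition; Compound dosing: one concentration, 7.94 µM nominal, 0.794% DMSO; Probe or stimulus: FP-Rh activity-based probe, 375 nM before mixing.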
Wee1 stabilizer: human Wee1 degradation inhibition, primary screen; HeLa Luc-Wee1K328M stability, luciferase luminescence; 100% = proteasome inhibitor MG132 effect; reporter increase, % at 5 µM; hit rate 1.2% among 220,000;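 active means activation above the mean of all tested compounds plus 3 SD, set per screening run, cut at about 8.8% in these data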;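 further: cells exposed to compound for 20 h before luminescence read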
Target sequence (P30291 whole entry K328M): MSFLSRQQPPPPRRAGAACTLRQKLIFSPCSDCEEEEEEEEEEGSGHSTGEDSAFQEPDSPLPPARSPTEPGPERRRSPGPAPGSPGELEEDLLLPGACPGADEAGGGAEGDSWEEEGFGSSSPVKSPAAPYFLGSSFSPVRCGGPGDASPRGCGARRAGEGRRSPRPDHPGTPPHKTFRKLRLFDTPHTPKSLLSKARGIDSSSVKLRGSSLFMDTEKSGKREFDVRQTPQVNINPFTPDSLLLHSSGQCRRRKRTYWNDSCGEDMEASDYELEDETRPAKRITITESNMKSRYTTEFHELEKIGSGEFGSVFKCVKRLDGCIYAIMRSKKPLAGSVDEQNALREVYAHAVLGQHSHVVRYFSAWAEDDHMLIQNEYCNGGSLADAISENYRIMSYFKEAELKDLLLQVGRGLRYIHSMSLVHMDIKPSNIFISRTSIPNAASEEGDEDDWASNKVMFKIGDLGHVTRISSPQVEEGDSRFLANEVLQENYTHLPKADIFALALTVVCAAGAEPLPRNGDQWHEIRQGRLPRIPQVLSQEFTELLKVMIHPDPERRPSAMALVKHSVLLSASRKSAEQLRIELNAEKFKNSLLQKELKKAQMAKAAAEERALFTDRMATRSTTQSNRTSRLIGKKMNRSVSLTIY
Insulin prom inh: TRM-6 insulin promoter activity inhibition; hit rate 0.9% among 130,000; TRM-6 cells (human fetal islet line), insulin promoter-eGFP reporter, imaging; reporter expression induced with tamoxifen; inhibition, % at 2 µM; AID 1273;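 active means inhibition above the mean plus 3 SD, with well images judged a real hit on visual review, cut at about 60% in these data, passing the limit was not always enough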
Mdm2 ligase inh: inhibitors of human Mdm2 E3 ubiquitin ligase | Q00987 | cell-based MDM2 ubiquitination luciferase reporter, 2 h; 0 = plate control, 100 = twice control, blank-subtracted | signal enhancement, % at 5 µM | hit rate 0.11% among 210,000 | AID 1230;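 active means signal enhancement of 30% or more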;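 further: luminescence tracks abundance of the self-degrading MDM2-luciferase fusion protein; higher signal means inhibition of MDM2 E3 ligase activity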
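System: stable MDM2–luciferase fusion reporter cells / Input: 2000 cells seeded into each well / Schedule: 4 h settle plus 2 h compound, 37 °C / Compound: single-point 5 µM / Buffer or medium: cells held in DMEM / Benchmarks: control and blank well means / Evaluation: percent signal gain over controls, blank-subtracted / Measured by: luciferase luminescence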
Insulin prom up: MIN6 insulin promoter up-regulation | MIN6 insulin promoter-GFP reporter, high-content imaging; stronger effect = higher value | z-score at 5 µM | hit rate 0.3% among 190,000 | AID 1625;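 active means z-score above 3 at 5 µM with at least 500 cells counted in the well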
Numbers stand for hits; . = inactive; / = no result given.

SMILES	Hsp70 activator	RBBP9 inh	Wee1 stabilizer	Insulin prom inh	Mdm2 ligase inh	Insulin prom up
Cc1c(N2C(=O)c3cccc4cccc(c34)C2=O)c(=O)n(-c2ccccc2)n1C	.	.	.	69	.	.
Cn1nnc2cc(C(=O)Nc3ccc4ccccc4c3)ccc21	.	.	.	/	.	.
CCc1cc(=O)oc2cc(OCC(N)=O)c(Cl)cc12	.	.	.	.	.	.
C=CCn1c(-c2cccc(Cl)c2)n[nH]c1=S	.	.	.	/	.	.
CSC(=NC#N)N1CCN(c2ccccc2)CC1	.	.	.	/	.	.
CC(=O)c1cccc(NC2c3ccccc3C(=O)N2Cc2ccc3c(c2)OCO3)c1 (stereo not given)	.	.	9.1	.	.	/
CCn1ccc(C(=O)NC2=C(C#N)CCC2)n1	.	.	9.7	.	.	.
CCC12CSc3nc(Cl)ccc3N1C(=O)C(=O)N2C (stereo not given)	/	.	.	/	.	.
COc1ccc(NC(=O)C/C(C)=N/NC(=O)C(=O)Nc2cccc(Cl)c2C)c(OC)c1	.	.	.	.	.	/
O=C(CSc1ncccn1)Nc1cc(Cl)ccc1[N+](=O)[O-]	.	.	.	.	.	.
Cc1cccc(NC(=O)/C=C/c2ccc([N+](=O)[O-])s2)c1	.	.	.	/	.	/
COc1ccc(S(=O)(=O)N2CCCC2c2cccs2)cc1 (stereo not given)	/	.	.	/	.	.
CCn1c2ccccc2c2nnc(SCC(=O)Nc3cc(C)on3)nc21	.	.	.	.	.	4
CC(C)Cn1cnc2sc3c(c2c1=N)CCCC3	.	.	.	.	.	.
C=CCc1c(C)[nH]c(=O)[nH]c1=O	.	.	.	78	.	.
Cc1ccc(NC(=O)COC(=O)CSC(=S)N2CCOCC2)cc1	.	.	.	.	.	.
CCCc1cc(C(N)=O)c(NC(=O)c2ccoc2C)s1	.	.	.	76	.	.
O=S(=O)(c1ccccc1S(=O)(=O)N1CCCCC1)N1CCCCC1	.	.	9.1	.	.	.
Cc1cc(Nc2nn(C)c(N)c2C#N)ccc1F	.	.	.	/	.	6
O=[N+]([O-])c1cc(Cl)cc(C2=NCCN2)c1	.	.	.	79	.	.
O=C(NCc1ccccc1Cl)C(=O)NCC(c1ccco1)N1CCOCC1 (stereo not given)	.	.	.	78	.	.
O=C(CN1CCN(c2ccc([N+](=O)[O-])cc2)CC1)Nc1ccccn1	.	.	.	.	.	.
CCCN1CCN(C(=O)Cn2cnc3ccc(S(=O)(=O)N4CCC(C)CC4)cc3c2=O)CC1	.	.	.	/	.	.
C=CCn1c(-c2oc3nc(-c4ccccc4)cc(-c4ccccc4)c3c2N)n[nH]c1=S	.	.	.	/	.	5.6
COc1ccc(OC)c(C2=NOC(C(=O)Nc3cc(C)on3)C2)c1 (stereo not given)	/	.	.	/	.	.
SMILES	Hsp70 activator	RBBP9 inh	Wee1 stabilizer	Insulin prom inh	Mdm2 ligase inh	Insulin prom up
O=C(N/N=C/c1cccc([N+](=O)[O-])c1)c1cccc(Br)c1	.	.	9.4	.	.	.
COc1ccc(C(=O)NC(NC(=O)c2ccc(OC)c(OC)c2)c2ccccc2F)cc1OC	.	.	9.9	.	.	.
COc1cccc(CSc2nc3cc4c(cc3cc2C)OCCO4)c1	.	.	.	.	.	.
O=[N+]([O-])c1ccc(N2CCN(C(=S)Nc3ccc(F)cc3F)CC2)cc1	.	.	9.2	.	.	.
Cc1cccc(OCc2nnc(SCC(=O)O)n2Cc2ccccc2)c1	.	.	.	/	.	.
Cc1ccc(CNC(=O)c2ccc(-n3cccc3)cc2)cc1	.	.	.	100	.	.
CCOP(=O)(O)c1cccc(OCCOCCOc2cccc(P(=O)(O)OCC)c2)c1	.	.	.	.	.	.
COc1ccc2nc(NC(C)=O)sc2c1	.	.	.	.	.	.
CC1CCCCC1NC(=O)CCCn1c(=S)[nH]c2ccccc2c1=O (stereo not given)	.	.	.	.	.	.
CC(=O)c1ccc(OCC(O)Cn2nnc3ccccc32)cc1 (stereo not given)	.	.	.	/	36.5	.
CC1(C)Cc2c(sc3c2C2=NCCN2C=N3)CS1	.	.	.	87	.	.
CCOc1ccc(N2C(=O)Nc3ccccc3C2(O)C(=O)NCc2ccc(C)cc2)cc1 (stereo not given)	.	.	12	.	.	.
Cc1snc(S(=O)(=O)/C(C#N)=N/Nc2ccc(C(F)(F)F)cc2)c1C#N	.	.	.	71	.	.
Cc1cc(C)n(-c2ccc(OCC(=O)O)nn2)n1	.	.	.	.	.	3.3
CCc1nnc2c3cnn(-c4ccccc4)c3ncn12	.	.	.	78	.	.
C/C(=N\NC(=O)c1ccn(C)n1)c1cccc(NC(=O)c2ccncc2)c1	.	.	.	.	.	.
CN(/N=C/c1ccc(O)cc1O)c1ncc(C(F)(F)F)cc1Cl	/	.	.	/	.	.
Cc1cc(N2CCOCC2)nc2ccc(NC(=S)N3CCCCC3C)cc12 (stereo not given)	.	.	.	73	.	/
CCCCn1c(N)c(NCCC(C)C)c(=O)[nH]c1=O	.	.	.	82	.	.
COc1ccc2cc(C(=O)NCC(=O)O)sc(=O)c2c1OC	.	.	.	.	.	.
COc1ccc(OC)c(C2C3CN(C(C)C)CC=C3C(C#N)=C(N)C2(C#N)C#N)c1 (stereo not given)	.	.	.	.	.	17
Cc1cc(=O)[nH]c(SCC(=O)Nc2ccccc2[N+](=O)[O-])n1	/	.	.	/	.	.
COc1ccc(CSC2=CS(=O)(=O)c3ccccc3N2)cc1	.	.	9.7	.	.	.
CC(C)(C)c1ccc(C(=O)NCC(=O)OCc2ccc([N+](=O)[O-])cc2)cc1	.	.	.	/	.	.
Cn1nnnc1SCC1=C(C(=O)O)N2C(=O)[C@@H](NC(=O)[C@H](O)c3ccccc3)[C@H]2SC1	.	.	.	.	/	/
SMILES	Hsp70 activator	RBBP9 inh	Wee1 stabilizer	Insulin prom inh	Mdm2 ligase inh	Insulin prom up
CCn1nccc1C(=O)NC1=C(C#N)CCC1	.	.	.	.	.	.
CCOC(=O)C1CCCN(C2CC(=O)N(c3ccc(NC(C)=O)cc3)C2=O)C1 (stereo not given)	.	.	.	.	.	.
CC(C)CNC(CC(=O)O)c1ccccc1 (stereo not given)	.	.	9.6	/	.	.
O=C(CNC1CCCCCC1)c1cccs1	.	.	.	.	/	.
O=c1[nH]c(=O)n(Cc2ccccc2)c2nc(-c3ccc(Oc4ccc(F)cc4)c([N+](=O)[O-])c3)n(CCO)c12	.	.	.	74	.	.
CCOc1ccccc1N1CCN(C/C=C/c2ccc(N(C)C)cc2)CC1	.	.	.	.	/	.
CC1(C)OC(=O)C(=CNc2cccc(O)c2)C(=O)O1	.	.	.	/	.	.
O=C1OC(N2CCN(C/C=C/c3ccccc3)CC2)c2ccccc21 (stereo not given)	.	.	.	83.3	.	.
Cc1nn(Cc2ccccc2)c(C)c1NC(=O)CCCn1nc(C)c([N+](=O)[O-])c1C	.	.	.	/	.	.
